Assay outcomes from PubChem.
The list is not random: actives were taken first. Their share in the collection is about 3.5%.
RGS4 inh – RGS4 inhibitors, primary screen, cell-based, HEK293 M3R inducible RGS4, calcium flux; Regulator of G-protein signaling 4 (Homo sapiens), P49798; Fluo-4 calcium flux; active compounds read high; triggered by carbachol at its EC20; B-score at 10 µM; hit rate 0.45% among 310,000;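 active means B-score, a plate-corrected calcium signal, over three deviations above library mean, with baseline fluorescence within five deviations of library mean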;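 further: RGS4 expression induced by doxycycline in cells with stable M3 receptor; B-score is computed from the integrated fluorescence ratio over baseline after carbachol; higher B-score means a larger calcium signal and so more RGS4 inhibition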
Target sequence (P49798 whole entry, looked up): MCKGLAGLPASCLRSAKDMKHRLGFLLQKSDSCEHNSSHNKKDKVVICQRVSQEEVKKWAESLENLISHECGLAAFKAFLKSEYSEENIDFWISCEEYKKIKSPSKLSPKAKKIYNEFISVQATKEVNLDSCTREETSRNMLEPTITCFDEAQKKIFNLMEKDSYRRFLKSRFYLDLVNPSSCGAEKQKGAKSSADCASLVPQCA
MrgX1 agonist – agonists of human MrgX1 receptor, primary screen, HEK293 cells, Fluo-4 calcium flux; Mas-related G-protein coupled receptor member X1 (Homo sapiens), Q96LB2; Fluo-4 calcium fluorescence, agonist mode; active compounds read high; B-score at 10 µM; hit rate 0.44% among 310,000; AID 588627, 2011;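 active means calcium response B-score plate-corrected fluorescence ratio at least 3 library SD, with starting fluorescence B-score inside 5 SD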
Target sequence (Q96LB2 whole entry, looked up): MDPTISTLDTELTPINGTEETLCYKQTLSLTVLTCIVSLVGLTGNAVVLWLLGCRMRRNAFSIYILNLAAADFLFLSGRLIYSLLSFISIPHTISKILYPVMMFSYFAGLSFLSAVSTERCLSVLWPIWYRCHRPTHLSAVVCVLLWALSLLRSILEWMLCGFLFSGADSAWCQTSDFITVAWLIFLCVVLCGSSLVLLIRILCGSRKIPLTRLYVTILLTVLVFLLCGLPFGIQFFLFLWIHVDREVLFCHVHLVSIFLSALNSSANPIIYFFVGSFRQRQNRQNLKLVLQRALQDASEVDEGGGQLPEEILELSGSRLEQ
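Material – MrgX1-expressing HEK293 cells · Input – 15,000 cells seeded per well · Dosing – compound as first of three additions · Times – overnight seeding, then 1 h dark dye loading · Measured by – kinetic Fluo-4 NW fluorescence of intracellular calcium · Read-out – B-scored fluorescence response ratio · Benchmarks – positive and negative control wells on each plate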
RGS4 pot – RGS4 potentiators or activators, primary screen, cell-based, HEK293 M3R inducible RGS4, calcium flux; carbachol calcium flux Fluo4; active compounds read low; hit rate 0.92% among 310,000; B-score at 10 µM;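 active means B-score of the integrated calcium signal more than 4 SD below the library mean, with starting fluorescence not abnormally high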;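 further: negative B-score means reduced calcium response which marks RGS4 activation or potentiation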
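Reagent: ECmax carbachol challenge; Test system: M3R-expressing HEK293 line, RGS4 induced by doxycycline; Schedule: overnight RGS4 induction, 30 min dye load 37 °C, 20 min compound RT; Detection: calcium dye Fluo4 fluorescence; Read-out: Agonist-evoked peak-minus-minimum fluorescence over baseline, integrated ratio, B score.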
MrgX1 antagonist – antagonists of human MrgX1 receptor, primary screen, HEK293 cells, Fluo-4 calcium flux | Mas-related G-protein coupled receptor member X1 (Homo sapiens), Q96LB2 | BAM8-22 antagonism; active compounds read low | B-score at 10 µM | hit rate 1.3% among 310,000;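 active means calcium-response B-score plate-corrected more than 3 library SD below zero, starting fluorescence within 5 deviations, no agonist response on first addition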;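 further: peak minus trough fluorescence over baseline after final BAM8-22 challenge near maximal dose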
MrgX1 allo act – positive allosteric modulators of MrgX1, primary screen, HEK293 cells, Fluo-4 calcium flux; hit rate 0.63% among 310,000; B-score at 10 µM; Mas-related G-protein coupled receptor member X1 (Homo sapiens), Q96LB2; FDSS; active compounds read high;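 active means plate-corrected calcium response at least 3 library SD above typical, normal starting fluorescence, not activating the receptor alone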;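 further: compound read alongside a low EC10 to EC30 dose of BAM8-22 agonist; peak minus trough fluorescence over baseline measured at the second addition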
* hit, by the source's call; i = inactive; . = not tested or not shown.

SMILES | RGS4 inh | MrgX1 agonist | RGS4 pot | MrgX1 antagonist | MrgX1 allo act
CCOC(=O)C1CCN(S(=O)(=O)c2ccc(Cl)s2)CC1 | i | i | i | i | i
CC1(C)CC(=O)C(C(c2cc([N+](=O)[O-])ccc2Cl)C2C(=O)CC(C)(C)CC2=O)C(=O)C1 | i | i | i | i | i
O=C(C[n+]1ccccc1)Nc1ccc(Oc2ccccc2)cc1 | i | i | -7.6* | i | i
CCNc1nc2cccnc2s1 | i | i | i | i | i
Cc1ccc(-c2cc(Cc3ccc(F)cc3)c(=O)[nH]n2)cc1 | i | i | i | i | i
CCOC(=O)c1ccc(-n2ncc(C(=O)OCC)c2N)cc1 | i | i | i | i | i
C/C(CCc1oc2ccccc2c1-c1ccc(C)o1)=N/O | i | 28* | i | i | i
CCC(C)Sc1cccc(-c2nc3ccc(C)cn3c2NCc2ccccc2)c1 (stereo not given) | i | i | -7.6* | i | i
O=C(N/N=C/c1ccc([N+](=O)[O-])o1)C(=O)Nc1ccc(C(=O)O)cc1 | i | i | i | i | i
O=C(NCCS(=O)(=O)NCc1ccccc1Cl)c1ccccc1 | i | i | i | i | i
Cn1c(CNC(=O)c2ccco2)nnc1SCC(=O)Nc1ccccc1Cl | i | i | i | i | i
Cc1ccc(OCC(=O)NNC(=S)NC(=O)c2ccc(Br)o2)c(C)c1 | i | i | -11* | i | 10*
NC(=O)C1CCN(CC(=O)N2N=CCC2c2ccccc2)CC1 (stereo not given) | i | i | i | -5.8* | i
Cc1ccc(Cl)c(OCC(=O)NCC(c2cccs2)N2CCOCC2)c1 (stereo not given) | i | i | i | i | i
Cc1cc(O)c2c(c1)C(=O)c1cc(O)cc(O)c1C2=O | i | i | i | i | i
O=C(N/N=C/c1cccc2nccnc12)c1ccncc1 | i | i | -8.3* | i | i
CCCC1(c2ccccc2)NC(=O)N(CC(=O)N(C)Cc2c(F)cccc2Cl)C1=O (stereo not given) | i | i | i | i | i
CCCC(=O)Nc1ccc(-c2csc(N/N=C\c3ccncc3)n2)cc1 | i | i | -7.2* | -5.4* | i
Cc1cc(/C=N\NC(=O)CC(=O)NC2CCCCC2)c(C)n1-c1cccc(Cl)c1Cl | i | i | i | -6.3* | i
CC(=O)c1c(C)[nH]c(C(=O)Nc2ccc(F)c(F)c2F)c1C | i | i | i | i | i
COc1ccc(Nc2nc(N)nc(CSc3nnc(N)s3)n2)cc1 | i | i | i | i | i
COc1ccc(CNC(=O)c2c(-c3c(F)cccc3Cl)noc2C)cc1 | i | i | i | i | i
COc1ccc(CN2CCN(CC=C(C)C)C(CCO)C2)cc1Cn1cccn1 (stereo not given) | i | 28* | i | i | i
CC(=O)C(C)n1c(CN(C)Cc2ccccc2)nc2c1c(=O)n(C)c(=O)n2C (stereo not given) | i | i | i | i | i
COc1ccccc1CN=Cc1[nH]c2ccc(Br)c(Cl)c2c1O | i | i | i | i | i
SMILES | RGS4 inh | MrgX1 agonist | RGS4 pot | MrgX1 antagonist | MrgX1 allo act
CCOC(=O)CSc1ncnc2c(C(=O)OCC)c3n(c12)CCC3 | i | i | i | i | i
CN(C(=O)COc1ccccc1C(=O)NCCOc1ccccc1)c1ccccc1 | i | i | -9.2* | -5.7* | i
O=[N+]([O-])c1ccc2oc(C(O)c3cccc(Cl)c3)cc2c1 (stereo not given) | i | i | i | i | 8.5*
O=C(c1ccc(-n2cncn2)c([N+](=O)[O-])c1)N1CCN(S(=O)(=O)c2cccc(F)c2)CC1 | i | i | i | i | i
CCCOC(=O)CCCCC1SCC(NC(=O)OC)C1NC(=O)OC (stereo not given) | i | i | i | -8.1* | i
Cc1oc(-c2ccc(Cl)cc2)nc1CS(=O)CC(=O)NCc1ccc2c(c1)OCO2 (stereo not given) | i | i | i | -4.9* | i
O=C(c1cc2ccccc2oc1=O)N1CCN(S(=O)(=O)c2ccccc2)CC1 | i | i | i | i | i
O=C(N/N=C/C=C/c1ccco1)C(O)c1ccccc1 (stereo not given) | i | i | i | i | i
CCC(=O)Oc1ccc2c(C)cc(=O)oc2c1C(=O)CC | i | i | i | i | 6.9*
COc1ccc(NC(=O)Cc2nnc(SCC(=O)Nc3ccccc3)n2C)cc1 | i | i | i | i | i
Cc1ccc(/C=C2\Oc3c(ccc(O)c3CN3CCN(CCO)CC3)C2=O)cc1 | i | i | -10* | i | i
COc1ccc(C(CNC(=O)COc2ccc(Cl)cc2C)N2CCCCC2)cc1 (stereo not given) | i | i | i | i | i
CC(C)c1nc(SCC(=O)NC2CCCC2)c2c(=O)n(C)c(=O)n(C)c2n1 | i | i | i | i | i
O=C(CSc1nc(-c2ccccc2)nn1C(=O)c1ccccc1)Nc1cccc([N+](=O)[O-])c1 | i | i | i | -4.8* | i
CCN(CC)S(=O)(=O)c1cccc(N=Nc2c(O)c3ccccc3oc2=O)c1 | i | i | i | i | i
CC1(C)Oc2ccc(C(=O)N/N=C/c3ccc(O)cc3)cc2NC1=O | i | i | i | i | i
COc1ccccc1N(CC(=O)Nc1c(C)n(C)n(-c2ccccc2)c1=O)S(=O)(=O)c1ccc(C)cc1 | i | i | i | -5.5* | i
Nc1c2c(nc3ccc(Br)cc13)N(C1CCCCC1)CC2 | i | i | i | i | 14*
COc1ccc(CNC(=S)Nc2ccccc2)cc1 | i | i | i | i | i
COc1cccc(C2=NOC(C(=O)NCCCn3ccnc3)C2)c1 (stereo not given) | i | i | i | -6.5* | i
Cc1cc(/C=N/n2c(COc3ccccc3C)nc3ccccc3c2=O)c(O)c([N+](=O)[O-])c1 | i | i | i | -6.5* | i
CCS(=O)(=O)N1Cc2ccccc2CC1C(=O)N1CCN(c2cccc(C)c2C)CC1 (stereo not given) | i | i | i | i | i
COc1cccc(C2c3c(-c4cc(Cl)c(C)cc4O)n[nH]c3C(=O)N2Cc2cccnc2)c1 (stereo not given) | 11* | i | i | i | i
COc1ccc(-c2cc(N)n(S(=O)(=O)c3c(F)c(F)c(F)c(F)c3F)n2)cc1OC | i | i | i | -6.9* | i
